Published values collected from several papers.
Lines come from different studies, so protocols differ.
Target: Delta-type opioid receptor (OPRD1, Homo sapiens, UniProt P41143)

Cc1cc(Nc2nccc(C)n2)cc(-c2cnc([C@@]3(O)CC[C@H](C(=O)O)C(C)(C)C3)s2)c1  inhibition (ligand displacement; 10 µM): 12.8%
C[C@H](C(=O)N[C@H]1COc2ccccc2[C@@H]1S(C)(=O)=O)c1ccc(F)cc1  inhibition (ligand displacement; 10 µM): 1%
Nc1ncc(-c2nc(N3CCOCC3)nc(N3CCOCC3)n2)c(C(F)F)n1  remaining signal (cell-free assay; radioligand; 10 µM): 103%
CC[C@@H]1CN2CC[C@@]3(O)C(=Nc4cccc(-c5ccoc5)c43)[C@@H]2C[C@@H]1/C(=C\OC)C(=O)OC  Emax (β-arrestin recruitment; agonist): > 100%
Clc1ccc2c(C3CCN(CCc4c[nH]c5ccccc45)CC3)c[nH]c2c1  inhibition (ligand displacement; radioligand; 10 µM): 35%
CC[C@@H]1CN2CC[C@@]3(O)C(=Nc4cccc(-c5ccccc5)c43)[C@@H]2C[C@@H]1/C(=C\OC)C(=O)OC  Emax (β-arrestin recruitment; agonist): > 100%
CC1(C)SSC(C)(C)[C@@H](NC(=O)[C@@H](N)Cc2ccc(O)cc2)C(=O)NCC(=O)N[C@@H](Cc2ccccc2)C(=O)N2CCN(CC2)C(=O)[C@H](Cc2ccccc2)NC(=O)CNC(=O)[C@@H]1NC(=O)[C@@H](N)Cc1ccc(O)cc1  Emax (cAMP; agonist; luciferase; HEK293): 206%
CC(C)N1CCC[C@H]1CNC(=O)c1cn(C2CCCC2)c(=O)c2c1c1ccccc1n2C  inhibition (ligand displacement; radioligand; 10 µM): 6%
O=C(c1ccc(F)cc1)N1CC(COc2ccc(Br)cc2)(C(=O)O)C1  inhibition (cell-free assay; 10 µM): -5.22%
CCN(CC)CCCC[C@H](NC(=O)[C@H](CC(C)C)NC(=O)[C@H](C)NC(=O)[C@H](Cc1ccccc1)NC(=O)c1ccc(C(C)(C)C)cc1)C(=O)N[C@@H](CO)C(=O)OC  remaining binding (ligand displacement; radioligand; 10 µM): 71.4%
COCc1c(-c2cc3cc(C)cc(OC)c3s2)c2c(N)ncnn2c1CN1CCNC(=O)C1  inhibition (ligand displacement; radioligand; 10 µM): 16%
c1ccc(C(NCCNC(c2ccccc2)c2ccccc2)c2ccccc2)cc1  inhibition (ligand displacement; 10 µM): 81%
